This is an account of results in ChEMBL document CHEMBL1154048, “Design, synthesis and pharmacological evaluation of new 1-[3-(4-arylpiperazin-1-yl)-2-hydroxy-propyl]-3,3-diphenylpyrrolidin-2-one derivatives with antiarrhythmic, antihypertensive, and alpha-adrenolytic activity” (Eur J Med Chem, 2009).

One test concerns the target Guinea pig spleen α1B (Cavia porcellus, UniProt H0WBQ9). Briefly: Antagonist activity at Alpha-1B adrenoceptor in guinea pig spleen assessed as inhibition of noradrenaline-induced contraction after 30 mins. To be noted: read-out: pA2 (converted). Format: functional, tissue-based. In outline:
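Guinea-pig spleen strips equilibrated 100 min with repeated noradrenaline stimulation and washout. Two cumulative noradrenaline concentration–response curves were run 60 min apart, before and after a 30 min antagonist incubation, with propranolol present throughout to block β-adrenoceptors. Contraction was expressed as % of the first-curve maximum. EC50 was fitted by non-linear regression, and Schild analysis of concentration ratios gave pA2. n ≥ 5.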

Test [1] has as its system Rattus norvegicus. Description: Hypotensive activity in normotensive Wistar rat assessed as systolic blood pressure at 5 mg/kg, iv after 20 mins (Rvb=142.5 +/- 3.6 mmHg). Format: functional, Artery.
Test [2] deals with Rattus norvegicus. Description: Hypotensive activity in normotensive Wistar rat assessed as systolic blood pressure at 5 mg/kg, iv after 30 mins (Rvb=142.5 +/- 3.6 mmHg). Format: functional, Artery.
Test [3] relates to Rattus norvegicus. Description: Hypotensive activity in normotensive Wistar rat assessed as systolic blood pressure at 5 mg/kg, iv after 60 mins (Rvb=142.5 +/- 3.6 mmHg). Format: functional, Artery.
The test system of test [4] is Rattus norvegicus. Briefly: Hypotensive activity in normotensive Wistar rat assessed as diastolic blood pressure at 5 mg/kg, iv after 5 mins (Rvb=127 +/- 8.1 mmHg). Format: functional, Artery.
For test [5], the system named is Rattus norvegicus. Description: Hypotensive activity in normotensive Wistar rat assessed as diastolic blood pressure at 5 mg/kg, iv after 10 mins (Rvb=127 +/- 8.1 mmHg). Format: functional, Artery.
For test [6], the system named is Rattus norvegicus. Briefly: Hypotensive activity in normotensive Wistar rat assessed as diastolic blood pressure at 5 mg/kg, iv after 20 mins (Rvb=127 +/- 8.1 mmHg). Format: functional, Artery.
Test [7] has as its system Rattus norvegicus. Briefly: Hypotensive activity in normotensive Wistar rat assessed as diastolic blood pressure at 5 mg/kg, iv after 60 mins (Rvb=127 +/- 8.1 mmHg). Format: functional, Artery.
Test [8] deals with Alpha-1B adrenergic receptor (Cavia porcellus). Briefly: Antagonist activity at Alpha-1B adrenoceptor in guinea pig spleen assessed as inhibition of noradrenaline-induced contraction after 30 mins.
In test [9] the test system is Rattus norvegicus. Description: Hypotensive activity in normotensive Wistar rat assessed as systolic blood pressure at 2.5 mg/kg, iv after 10 mins (Rvb=125.6 +/- 7.6 mmHg). Format: functional, Artery.
In test [10] the test system is Rattus norvegicus. Description: Hypotensive activity in normotensive Wistar rat assessed as systolic blood pressure at 2.5 mg/kg, iv after 20 mins (Rvb=125.6 +/- 7.6 mmHg). Format: functional, Artery.
In test [11] the test system is Rattus norvegicus. Briefly: Hypotensive activity in normotensive Wistar rat assessed as systolic blood pressure at 2.5 mg/kg, iv after 60 mins (Rvb=125.6 +/- 7.6 mmHg). Format: functional, Artery.
Test [12] deals with Rattus norvegicus. Description: Hypotensive activity in normotensive Wistar rat assessed as diastolic blood pressure at 2.5 mg/kg, iv after 5 mins (Rvb=107.2 +/- 7.3 mmHg). Format: functional, Artery.
The subject of test [13] is Rattus norvegicus. Briefly: Hypotensive activity in normotensive Wistar rat assessed as diastolic blood pressure at 2.5 mg/kg, iv after 10 mins (Rvb=107.2 +/- 7.3 mmHg). Format: functional, Artery.
The test system of test [14] is Rattus norvegicus. Briefly: Hypotensive activity in normotensive Wistar rat assessed as diastolic blood pressure at 2.5 mg/kg, iv after 20 mins (Rvb=107.2 +/- 7.3 mmHg). Format: functional, Artery.
For test [15], the system named is Rattus norvegicus. Description: Hypotensive activity in normotensive Wistar rat assessed as systolic blood pressure at 5 mg/kg, iv after 5 mins (Rvb=139 +/- 0.6 mmHg). Format: functional, Artery.
For test [16], the system named is Rattus norvegicus. Description: Hypotensive activity in normotensive Wistar rat assessed as systolic blood pressure at 5 mg/kg, iv after 20 mins (Rvb=139 +/- 0.6 mmHg). Format: functional, Artery.
The test system of test [17] is Rattus norvegicus. Description: Hypotensive activity in normotensive Wistar rat assessed as systolic blood pressure at 5 mg/kg, iv after 30 mins (Rvb=139 +/- 0.6 mmHg). Format: functional, Artery.
The subject of test [18] is Rattus norvegicus. Description: Hypotensive activity in normotensive Wistar rat assessed as systolic blood pressure at 5 mg/kg, iv after 60 mins (Rvb=139 +/- 0.6 mmHg). Format: functional, Artery.
For test [19], the system named is Rattus norvegicus. Briefly: Hypotensive activity in normotensive Wistar rat assessed as diastolic blood pressure at 5 mg/kg, iv after 5 mins (Rvb=120 +/- 1.7 mmHg). Format: functional, Artery.
Test [20] relates to Rattus norvegicus. Briefly: Hypotensive activity in normotensive Wistar rat assessed as diastolic blood pressure at 5 mg/kg, iv after 10 mins (Rvb=120 +/- 1.7 mmHg). Format: functional, Artery.
For test [21], the system named is Rattus norvegicus. Description: Hypotensive activity in normotensive Wistar rat assessed as diastolic blood pressure at 5 mg/kg, iv after 20 mins (Rvb=120 +/- 1.7 mmHg). Format: functional, Artery.
The test system of test [22] is Rattus norvegicus. Description: Hypotensive activity in normotensive Wistar rat assessed as diastolic blood pressure at 5 mg/kg, iv after 30 mins (Rvb=120 +/- 1.7 mmHg). Format: functional, Artery.
Test [23] concerns Rattus norvegicus. Description: Hypotensive activity in normotensive Wistar rat assessed as diastolic blood pressure at 5 mg/kg, iv after 60 mins (Rvb=120 +/- 1.7 mmHg). Format: functional, Artery.
The test system of test [24] is Rattus norvegicus. Description: Hypotensive activity in normotensive Wistar rat assessed as diastolic blood pressure at 5 mg/kg, iv after 60 mins (Rvb=125.5 +/- 0.6 mmHg). Format: functional, Artery.
In test [25] the test system is Rattus norvegicus. Briefly: Hypotensive activity in normotensive Wistar rat assessed as systolic blood pressure at 5 mg/kg, iv after 5 mins (Rvb=138 +/- 0.9 mmHg). Format: functional, Artery.
The subject of test [26] is Rattus norvegicus. Briefly: Hypotensive activity in normotensive Wistar rat assessed as systolic blood pressure at 5 mg/kg, iv after 20 mins (Rvb=138 +/- 0.9 mmHg). Format: functional, Artery.
For test [27], the system named is Rattus norvegicus. Briefly: Hypotensive activity in normotensive Wistar rat assessed as systolic blood pressure at 5 mg/kg, iv after 30 mins (Rvb=138 +/- 0.9 mmHg). Format: functional, Artery.
The subject of test [28] is Rattus norvegicus. Description: Hypotensive activity in normotensive Wistar rat assessed as diastolic blood pressure at 5 mg/kg, iv after 5 mins (Rvb=119 +/- 1.2 mmHg). Format: functional, Artery.
Test [29] deals with Rattus norvegicus. Briefly: Hypotensive activity in normotensive Wistar rat assessed as diastolic blood pressure at 5 mg/kg, iv after 60 mins (Rvb=119 +/- 1.2 mmHg). Format: functional, Artery.
For test [30], the system named is Rattus norvegicus. Briefly: Hypotensive activity in normotensive Wistar rat assessed as systolic blood pressure at 5 mg/kg, iv after 10 mins (Rvb=141.3 +/- 6.4 mmHg). Format: functional, Artery.
Test [31] deals with Rattus norvegicus. Briefly: Hypotensive activity in normotensive Wistar rat assessed as systolic blood pressure at 5 mg/kg, iv after 20 mins (Rvb=141.3 +/- 6.4 mmHg). Format: functional, Artery.
Test [32] concerns Rattus norvegicus. Briefly: Hypotensive activity in normotensive Wistar rat assessed as diastolic blood pressure at 5 mg/kg, iv after 5 mins (Rvb=126 +/- 4.6 mmHg). Format: functional, Artery.
The subject of test [33] is Rattus norvegicus. Briefly: Hypotensive activity in normotensive Wistar rat assessed as diastolic blood pressure at 5 mg/kg, iv after 10 mins (Rvb=126 +/- 4.6 mmHg). Format: functional, Artery.
Test [34] concerns Rattus norvegicus. Description: Hypotensive activity in normotensive Wistar rat assessed as diastolic blood pressure at 5 mg/kg, iv after 30 mins (Rvb=126 +/- 4.6 mmHg). Format: functional, Artery.
Test [35] has as its system Rattus norvegicus. Briefly: Hypotensive activity in normotensive Wistar rat assessed as diastolic blood pressure at 5 mg/kg, iv after 60 mins (Rvb=126 +/- 4.6 mmHg). Format: functional, Artery.

`CCOc1ccccc1N1CCN(CC(O)CN2CCC(c3ccccc3)(c3ccccc3)C2=O)CC1.Cl.Cl` (stereo unspecified): the Kb at Guinea pig spleen α1B is 281 nM. Besides, the Activity with Rattus norvegicus [1] is given as 111 mmHg; in the test on Rattus norvegicus [2] it was 113.5 mmHg; in the test with Rattus norvegicus [3] it was 114 mmHg; in the test on Rattus norvegicus [4], 117 mmHg; in the test on Rattus norvegicus [5], 105 mmHg; with Rattus norvegicus [6] it was 98 mmHg. Moreover, the Activity in the test with Rattus norvegicus [7] was 95.5 mmHg; in test [8], “Dose-dependent effect”.

Take `COc1ccc(N2CCN(CC(O)CN3CCC(c4ccccc4)(c4ccccc4)C3=O)CC2)cc1.Cl.Cl` (stereo unspecified): the Activity in the test with Rattus norvegicus [9] is recorded as 115.2 mmHg; with Rattus norvegicus [10] it was 107.6 mmHg; in the test with Rattus norvegicus [11] it was 105.8 mmHg; in the test on Rattus norvegicus [12] it was 107 mmHg; with Rattus norvegicus [13] it was 96.4 mmHg; with Rattus norvegicus [14], 89.8 mmHg.

Turning to `COc1ccccc1N1CCN(CC(O)CN2CCC(c3ccccc3)(c3ccccc3)C2=O)CC1.Cl.Cl` (stereo unspecified), the Activity in the test on Rattus norvegicus [15] is given as 125 mmHg; with Rattus norvegicus [16], 118 mmHg; in the test on Rattus norvegicus [17] it was 116 mmHg; in the test on Rattus norvegicus [18], 112 mmHg; with Rattus norvegicus [19] it was 109 mmHg; in the test on Rattus norvegicus [20] it was 107.5 mmHg. Also, the Activity in the test on Rattus norvegicus [21] was found to be 104 mmHg; with Rattus norvegicus [22], 102.5 mmHg; with Rattus norvegicus [23], 98 mmHg.

Regarding `Cl.Cl.O=C1N(CC(O)CN2CCN(c3ccccc3)CC2)CCC1(c1ccccc1)c1ccccc1` (stereo unspecified), the Activity in the test on Rattus norvegicus [24] is reported as 109.5 mmHg.

As for `Cl.Cl.O=C1N(CC(O)CN2CCN(c3ccccc3C(F)(F)F)CC2)CCC1(c1ccccc1)c1ccccc1` (stereo unspecified), the Activity in the test on Rattus norvegicus [25] worked out at 126 mmHg; in the test with Rattus norvegicus [26] it was 119 mmHg; in the test with Rattus norvegicus [27], 116 mmHg; in the test with Rattus norvegicus [28] it was 103 mmHg; in the test with Rattus norvegicus [29] it was 100 mmHg.

Take `Cc1ccccc1N1CCN(CC(O)CN2CCC(c3ccccc3)(c3ccccc3)C2=O)CC1.Cl.Cl` (stereo unspecified): the Activity came out at 133.7 mmHg with Rattus norvegicus [30]; 136.3 mmHg in the test with Rattus norvegicus [31]; 116.7 mmHg with Rattus norvegicus [32]; 118 mmHg in the test on Rattus norvegicus [33]; 117.7 mmHg with Rattus norvegicus [34]; 99 mmHg in the test on Rattus norvegicus [35].
